Laboratory results taken from ChEMBL document CHEMBL4842338, “System-oriented optimization of multi-target 2,6-diaminopurine derivatives: Easily accessible broad-spectrum antivirals active against flaviviruses, influenza virus and SARS-CoV-2” (Eur J Med Chem, 2021).
Activity calls are given as the source filed them. The calls are words filed in the database; no cut-off is given here.

How the values were obtained:
[1] = Selectivity index, ratio of CC50 for human A549 cells to IC50 for Influenza A Puerto Rico/8/34/H1N1 infected in human A549 cells; assay type: toxicity, cell-based; details: read-out: Selectivity Index
Outline: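 MDCK or A549 cells (2.5 × 10⁵/well) infected with A/Puerto Rico/8/34 H1N1 for 1 h at 37 °C, then washed. Compound (0.5–20 μM) added in 2% FBS medium for 24 h, with DMSO final ≤0.2%. Virus in supernatants read by hemagglutination. CC₅₀ by MTT (2 × 10⁴ cells/well, same concentrations, 24 h, absorbance 570 nm). SI = CC₅₀/IC₅₀.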

[2] = Cytotoxicity against human Huh-7 cells assessed as reduction in cell viability by Celltiter-Glo luminescent cell viability assay; assay type: cell-based; details: Huh-7 cells
Outline: (§1)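 Compound-exposed cells assessed by CellTiter-Glo luminescence versus DMSO control; CC50 from dose-response.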

[3] = Selectivity index, ratio of CC50 for human Huh-7 cells to IC50 for Zika virus H/PF/2013 infected in pre-seeded Huh-7 cells assessed as inhibition of viral replication incubated for 72 hrs by immunodetection based direct yield reduction assay; assay type: toxicity, cell-based; details: read-out: Selectivity Index
Outline: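 Direct yield reduction in Huh7 cells (7000/well), infected with 50 TCID₅₀ of DENV or ZIKV, or 25 TCID₅₀ of WNV. Adsorption 1 h at 37 °C, then virus removed and serial compound dilutions added. Incubated 72 h (DENV, ZIKV) or 48 h (WNV). Viral antigen immunodetected on the monolayer. IC₅₀ by non-linear regression, mean of three experiments. SI = CC₅₀ (Huh7, CellTiter-Glo luminescence)/IC₅₀.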

West Nile virus = experiment: Antiviral activity against West Nile virus lineage 1 (Italy/2009) infected in pre-seeded Huh-7 cells assessed as inhibition of viral replication incubated for 48 hrs by immunodetection based plaque reduction assay; assay type: functional, organism-based; details: Huh-7, 48 h
[4] = Antioxidant activity assessed as inhibition of ABTS radical scavenging activity at 10 uM to 1 mM measured after 10 mins; assay type: functional
Outline: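 ABTS radical solution diluted in ethanol (1:100) to A734 0.70; 3.0 mL mixed with 30 μL sample in DMSO at 10 μM–1 mM; A734 read after exactly 10 min; ascorbic acid reference; % scavenging = (A0−As)/A0×100.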

[5] = Stability of the compound in presence of 40 mM H2O2 in ethanol measured after 6 days; assay type: physicochemical; details: 144 h; time 6 day
Influenza A virus [6] = experiment: Antiviral activity against Influenza A Puerto Rico/8/34/H1N1 infected in human A549 cells assessed as reduction in viral protein expression at 20 uM pretreated for 2 hrs followed by staining with anti-Flu antibody observed at 24 hrs post infection by In-cell western assay; assay type: functional, organism-based; details: A/Puerto Rico/8/1934(H1N1)
Influenza A virus [7] = experiment: Antiviral activity against Influenza A/California/04/2009H1N1 infected in human A549 cells assessed as reduction in viral protein expression at 20 uM treated for 1 hr during viral adsorption followed by staining with anti-Flu antibody observed at 24 hrs post infection by In-cell western assay; assay type: functional, organism-based
Influenza A virus [8] = experiment: Antiviral activity against Influenza A/California/04/2009H1N1 infected in human A549 cells assessed as reduction in viral protein expression at 20 uM treated for 24 hr pdp viral adsorption followed by staining with anti-Flu antibody observed at 24 hrs post infection by In-cell western assay; assay type: functional, organism-based
Influenza A virus [9] = experiment: Antiviral activity against Influenza A virus (A/parrot/Ulster/73(H7N1)) infected in human A549 cells assessed as reduction in viral protein expression at 20 uM pretreated for 2 hrs followed by staining with anti-Flu antibody observed at 24 hrs post infection by In-cell western assay; assay type: functional, organism-based
Influenza A virus [10] = experiment: Antiviral activity against Influenza A virus (A/parrot/Ulster/73(H7N1)) infected in human A549 cells assessed as reduction in viral protein expression at 20 uM treated for 24 hrs, pdp viral adsorption followed by staining with anti-Flu antibody observed at 24 hrs post infection by In-cell western assay; assay type: functional, organism-based
Influenza A virus [11] = experiment: Antiviral activity against Influenza A virus (A/parrot/Ulster/73(H7N1)) infected in human A549 cells assessed as reduction in viral protein expression at 20 uM treated for 2 to 6 hrs post infection and measured following infection of MDCK cells with supernatant for 24 hrs by time-of-addition assay; assay type: functional, organism-based; details: time 2-6 hrs
[12] = Cytotoxicity against human Huh-7 cells infected with SARS-COV-2 assessed as reduction in cell viability by celltiter-glo luminescent cell viability assay; assay type: cell-based; details: Huh-7 cells infected with SARS-COV-2; outline: as §1
[13] = Selectivity index, ratio of CC50 for human Huh-7 cells infected with SARS-COV-2 to IC50 for SARS-COV 2 infected in human Huh-7; assay type: toxicity; details: read-out: Selectivity Index
Caco-2 = experiment: Cytotoxicity against human Caco2 cells infected with SARS-COV-2 assessed as reduction in cell viability by celltiter-glo luminescent cell viability assay; assay type: cell-based; outline: as §1
SARS-CoV-2 [14] = experiment: Antiviral activity against SARS-COV 2 infected in monkey Vero E6 cells assessed as inhibition of viral replication at MOI of 0.01 and incubated after 2 hrs post infection for 48 hrs by direct yield reduction assay; assay type: functional, organism-based; details: Severe acute respiratory syndrome coronavirus 2, Vero C1008
SARS-CoV-2 [15] = experiment: Antiviral activity against SARS-COV 2 infected in human Calu-3 cells assessed as inhibition of viral replication at MOI of 0.01 followed by removal of test compound after cell virus adsorption incubated for 72 hrs by ENTRY-DYRA method; assay type: functional, organism-based; details: Severe acute respiratory syndrome coronavirus 2, Calu-3, 72 h
SARS-CoV-2 [16] = experiment: Antiviral activity against SARS-COV 2 infected in quadruplicate Vero E6 cells with DYRA supernatant assessed as reduction in viral replication at 20 uM; assay type: functional; details: Severe acute respiratory syndrome coronavirus 2, Vero C1008
[17] = Inhibition of full length Dengue virus 2 NS5 RNA dependent RNA polymerase incubated for 10 mins by picogreen staining based fluorescent analysis (Rvb= 0.32+/-0.05 uM); design: species or system dengue virus type 2
Huh-7 = experiment: Effect on formation of DENV replication complex in human Huh-7 cells assessed as reduction in expression of NS5 at 50 uM measured after 8 to 24 hrs by DAPI staining based confocal microscopy analysis; assay type: functional, cell-based; details: time 8-24 hrs
Outline: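 Huh-7 cells (1 × 10⁴) on coverslips infected with DENV-2 (MOI 0.05), treated (100 or 50 μM as listed), fixed in 4% paraformaldehyde at 8, 12, 16, 24 h; anti-NS3/anti-NS5 with Alexa 488/568 secondaries, DAPI; confocal, 5 random fields at 40×; % positive cells; 2-way ANOVA with Dunnett.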

[18] = target: Abl (Tyrosine-protein kinase ABL1) (Homo sapiens, UniProt P00519); experiment: Inhibition of human recombinant N terminal His6 tagged Abl (27 to end residue) assessed as residual activity at 5 uM using KKGEAIYAADFA-NH2 as a substrate in the presence of NP-40 incubated for 10 mins by scintillation counting analysis relative to control; details: probe KKGEAIYAADFA-NH2, read-out: Activity
Abl (Tyrosine-protein kinase ABL1), sequence (P00519 whole entry): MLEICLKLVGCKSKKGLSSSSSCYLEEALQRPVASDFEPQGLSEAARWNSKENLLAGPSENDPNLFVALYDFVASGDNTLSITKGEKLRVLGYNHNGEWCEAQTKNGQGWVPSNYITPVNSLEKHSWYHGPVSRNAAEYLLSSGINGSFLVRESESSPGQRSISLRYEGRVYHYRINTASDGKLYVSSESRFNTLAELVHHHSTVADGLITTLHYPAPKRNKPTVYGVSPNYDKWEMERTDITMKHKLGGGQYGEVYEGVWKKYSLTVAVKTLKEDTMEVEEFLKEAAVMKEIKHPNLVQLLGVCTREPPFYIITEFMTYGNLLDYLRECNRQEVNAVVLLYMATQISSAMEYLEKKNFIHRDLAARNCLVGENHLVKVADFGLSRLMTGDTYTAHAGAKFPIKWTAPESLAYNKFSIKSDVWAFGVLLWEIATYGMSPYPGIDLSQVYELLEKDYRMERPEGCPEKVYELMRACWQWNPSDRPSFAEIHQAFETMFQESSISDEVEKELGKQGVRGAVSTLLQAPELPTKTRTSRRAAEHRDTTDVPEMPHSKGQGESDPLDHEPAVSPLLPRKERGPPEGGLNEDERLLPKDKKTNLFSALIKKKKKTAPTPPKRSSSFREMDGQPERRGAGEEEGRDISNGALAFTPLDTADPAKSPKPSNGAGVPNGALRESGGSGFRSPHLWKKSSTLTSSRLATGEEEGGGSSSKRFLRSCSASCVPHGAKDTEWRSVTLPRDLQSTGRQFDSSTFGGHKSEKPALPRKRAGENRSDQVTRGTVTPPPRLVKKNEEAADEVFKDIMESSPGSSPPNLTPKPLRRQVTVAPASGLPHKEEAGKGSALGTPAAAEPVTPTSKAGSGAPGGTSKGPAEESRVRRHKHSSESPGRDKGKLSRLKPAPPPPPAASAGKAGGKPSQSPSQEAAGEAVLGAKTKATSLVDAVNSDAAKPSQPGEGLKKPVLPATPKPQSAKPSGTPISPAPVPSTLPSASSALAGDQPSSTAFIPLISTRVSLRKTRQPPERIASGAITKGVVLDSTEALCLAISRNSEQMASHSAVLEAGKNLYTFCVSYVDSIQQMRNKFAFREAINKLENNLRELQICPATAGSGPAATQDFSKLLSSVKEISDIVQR
Outline: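 Compounds at fixed 5 μM; 10–50 ng kinase, substrate and NP-40/BSA per supplementary table, 10 μL at 30 °C for 10 min in low-binding tubes. Reactions spotted on filter, dried, scintillation counted. Mean ± SD of two independent experiments.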

SMILES: FC(F)(F)c1cccc(Nc2nc(NCCOc3ccccc3)nc3[nH]cnc23)c1
- selectivity ratio [1]: 11
- CC50 [2]: 200 µM
- selectivity ratio at 72 h [3]: 250
- IC50 (West Nile virus): 3.9 µM
- Activity [4]: Active
- Stabilty [5]: Unstable
- Activity (Influenza A virus [6]): Active
- Activity (Influenza A virus [7]): Active
- Activity (Influenza A virus [8]): Active
- Activity (Influenza A virus [9]): Active
- Activity (Influenza A virus [10]): Active
- Activity (Influenza A virus [11]): Active
- CC50 [12]: 200 µM
- selectivity ratio [13]: 74
- CC50 (Caco-2): 81.3 µM
- IC50 (SARS-CoV-2 [14]): 53.4 µM
- IC50 (SARS-CoV-2 [15]): 1.9 µM
- inhibition at 20 µM (SARS-CoV-2 [16]): 91.9%
- IC50 [17]: 43.7 µM
- Activity (Huh-7): Active
- activity at 10 min, 5 µM [18]: 70%
